# Experimental data taken from ChEMBL document CHEMBL1155236, “Identification of biphenyl-based hybrid molecules able to decrease the intracellular level of Bcl-2 protein in Bcl-2 overexpressing leukemia cells” (J Med Chem, 2009).
# The source made the active and inactive calls. The calls are words filed in the database; no cut-off is given here.
# Columns and labels:
# [1] = tested on: HL-60; assay: Induction of apoptosis in human HL60 cells assessed as induction of cell differentiation marker CD11c expression at 10 uM after 120 hrs by flow cytometry; format: functional, cell-based
# Outline: (§1)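 HL60 or K562 cells exposed to 10 μM compound or no compound (control) for 120 h (5 days). Surface CD11c and CD61 read by flow cytometry with PE- or FITC-conjugated monoclonal antibodies. Treated cells compared with untreated cells.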
# [2] = tested on: K562; assay: Cell cycle arrest in human K562 cells by accumulation at S phase at 30 uM after 72 hrs using propidium iodide staining by FACS; format: functional
# Outline: (§2)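 K562 cells treated for 24, 48 or 72 h. Cells stained with propidium iodide and cell-cycle phase distribution analysed by flow cytometry against untreated cells. The sub-G0–G1 peak was taken as apoptotic.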
# [3] = tested on: K562; assay: Cell cycle arrest in human K562 cells by accumulation at G2/M phase at 30 uM after 24 hrs using propidium iodide staining by FACS; format: functional; outline: as §2
# [4] = tested on: K562; assay: Cell cycle arrest in human K562 cells by accumulation at sub-G1 (apoptotic) phase at 30 uM after 72 hrs using propidium iodide staining by FACS; format: functional; outline: as §2
# [5] = tested on: K562; assay: Cell cycle arrest in human K562 cells by accumulation at G2/M phase at 30 uM after 48 hrs using propidium iodide staining by FACS; format: functional; outline: as §2
# [6] = tested on: K562; assay: Cell cycle arrest in human K562 cells by accumulation at G1 phase at 30 uM after 24 hrs using propidium iodide staining by FACS; format: functional; outline: as §2
# [7] = tested on: K562; assay: Cell cycle arrest in human K562 cells by accumulation at G1 phase at 30 uM after 48 hrs using propidium iodide staining by FACS; format: functional; outline: as §2
# [8] = tested on: K562; assay: Induction of apoptosis in human K562 cells assessed as induction of cell differentiation marker CD11c expression at 10 uM after 120 hrs by flow cytometry; format: functional, cell-based; outline: as §1
# [9] = tested on: HL-60; assay: Antiproliferative activity against human HL60 cells after 48 hrs by trypan blue method; format: functional, cell-based; details: HL-60, 48 h
# Outline: (§3)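 Growth inhibition read by counting cells with an automatic cell counter after 48 h of compound exposure. IC50 is the concentration inhibiting 50% of cell growth.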
# [10] = tested on: K562; assay: Cell cycle arrest in human K562 cells by accumulation at S phase at 30 uM after 24 hrs using propidium iodide staining by FACS; format: functional; outline: as §2
# [11] = tested on: K562; assay: Induction of apoptosis in human K562 cells assessed as decrease in Bcl-2 expression at 30 uM after 24 hrs by flow cytometry; format: functional; set-up: scale not given: the % may be the effect or the level left
# Outline: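 K562 cells cultured 24 h with compound at 30 μM or without (control). Intracellular Bcl-2 read by flow cytometry after staining with FITC-conjugated anti-Bcl-2 monoclonal antibody. Treated histograms compared with control histograms.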
# [12] = tested on: K562; assay: Induction of apoptosis in human K562 cells assessed as induction of cell differentiation marker CD61 expression at 10 uM after 120 hrs by flow cytometry; format: functional, cell-based; outline: as §1
# [13] = tested on: K562; assay: Cell cycle arrest in human K562 cells by accumulation at S phase at 30 uM after 48 hrs using propidium iodide staining by FACS; format: functional; outline: as §2
# [14] = tested on: K562; assay: Cell cycle arrest in human K562 cells by accumulation at G1 phase at 30 uM after 72 hrs using propidium iodide staining by FACS; format: functional; outline: as §2
# [15] = tested on: K562; assay: Cell cycle arrest in human K562 cells by accumulation at sub-G1 (apoptotic) phase at 30 uM after 24 hrs using propidium iodide staining by FACS; format: functional; outline: as §2
# [16] = tested on: HL-60; assay: Induction of apoptosis in human HL60 cells assessed as induction of cell differentiation marker CD61 expression at 10 uM after 120 hrs by flow cytometry; format: functional, cell-based; outline: as §1
# [17] = tested on: K562; assay: Cell cycle arrest in human K562 cells by accumulation at G2/M phase at 30 uM after 72 hrs using propidium iodide staining by FACS; format: functional; outline: as §2
# [18] = tested on: K562; assay: Cell cycle arrest in human K562 cells by accumulation at sub-G1 (apoptotic) phase at 30 uM after 48 hrs using propidium iodide staining by FACS; format: functional; outline: as §2
# [19] = tested on: K562; assay: Antiproliferative activity against human K562 cells after 48 hrs by trypan blue method; format: functional, cell-based; details: K562, 48 h; outline: as §3
# [20] = Cytotoxicity against human lymphocytes after 48 hrs by trypan blue method; format: cell-based; details: Lymphocyte; outline: as §3
# [21] = tested on: HL-60; assay: Induction of apoptosis in human HL60 cells assessed as morphological changes after 48 hrs by annexin V assay; format: functional, cell-based; details: HL-60, 48 h
# Outline: (§4)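 HL60 or K562 cells treated for 48 h. Apoptosis scored by morphological assay and annexin V test. AC50 is the concentration inducing apoptosis in 50% of cells.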
# [22] = tested on: K562; assay: Induction of apoptosis in human K562 cells assessed as morphological changes after 48 hrs by annexin V assay; format: functional, cell-based; details: K562, 48 h; outline: as §4
# [23] = tested on: K562; assay: Cell cycle arrest in human K562 cells by accumulation at S phase at 130 uM after 24 hrs using propidium iodide staining by FACS; format: functional; outline: as §2
# [24] = tested on: K562; assay: Cell cycle arrest in human K562 cells by accumulation at G1 phase at 130 uM after 72 hrs using propidium iodide staining by FACS; format: functional; outline: as §2
# [25] = tested on: K562; assay: Cell cycle arrest in human K562 cells by accumulation at A phase at 130 uM after 24 hrs using propidium iodide staining by FACS; format: functional; outline: as §2
# [26] = tested on: K562; assay: Cell cycle arrest in human K562 cells by accumulation at G2/M phase at 130 uM after 24 hrs using propidium iodide staining by FACS; format: functional; outline: as §2
# [27] = tested on: K562; assay: Cell cycle arrest in human K562 cells by accumulation at G2/M phase at 130 uM after 48 hrs using propidium iodide staining by FACS; format: functional; outline: as §2
# [28] = tested on: K562; assay: Cell cycle arrest in human K562 cells by accumulation at S phase at 130 uM after 72 hrs using propidium iodide staining by FACS; format: functional; outline: as §2
# [29] = tested on: K562; assay: Cell cycle arrest in human K562 cells by accumulation at A phase at 130 uM after 48 hrs using propidium iodide staining by FACS; format: functional; outline: as §2
# [30] = tested on: K562; assay: Cell cycle arrest in human K562 cells by accumulation at G2/M phase at 130 uM after 72 hrs using propidium iodide staining by FACS; format: functional; outline: as §2
# [31] = tested on: K562; assay: Cell cycle arrest in human K562 cells by accumulation at G1 phase at 130 uM after 48 hrs using propidium iodide staining by FACS; format: functional; outline: as §2
# [32] = tested on: K562; assay: Cell cycle arrest in human K562 cells by accumulation at G1 phase at 130 uM after 24 hrs using propidium iodide staining by FACS; format: functional; outline: as §2
# [33] = tested on: K562; assay: Cell cycle arrest in human K562 cells by accumulation at S phase at 130 uM after 48 hrs using propidium iodide staining by FACS; format: functional; outline: as §2
# [34] = tested on: K562; assay: Cell cycle arrest in human K562 cells by accumulation at A phase at 130 uM after 72 hrs using propidium iodide staining by FACS; format: functional; outline: as §2
smiles,measurement,setting,value
CC1(C)OC(=O)C2(C(=O)O1)[C@@H](c1ccc(-c3ccc(-c4ccc(O)cc4)cc3)cc1)CC(=O)C[C@H]2c1ccccc1,Activity,[1],Active
same,Activity,[2],20%
same,Activity,[3],11%
same,Activity,[4],2%
same,Activity,[5],6%
same,Activity,[6],65%
same,Activity,[7],72%
same,Activity,[8],inactive
same,IC50,[9],16 µM
same,Activity,[10],26%
same,Activity,[11],4.9%
same,Activity,[12],inactive
same,Activity,[13],22%
same,Activity,[14],72%
same,Activity,[15],2%
same,Activity,[16],Active
same,Activity,[17],8%
same,Activity,[18],2%
same,IC50,[19],8 µM
same,IC50,[20]; read-out: IC50,185 µM
same,AC50,[21]; read-out: AC50,32 µM
same,AC50,[22]; read-out: AC50,> 100 µM
O=C1C[C@H](c2ccc(-c3ccc(O)cc3)cc2)C2(C(=O)c3ccccc3C2=O)[C@H](c2ccccc2)C1,Activity,[2],61%
same,Activity,[3],17%
same,Activity,[4],55%
same,Activity,[5],4%
same,Activity,[6],44%
same,Activity,[7],35%
same,IC50,[9],6 µM
same,Activity,[10],39%
same,Activity,[11],32.8%
same,Activity,[13],61%
same,Activity,[14],34%
same,Activity,[15],4%
same,Activity,[17],2%
same,Activity,[18],53%
same,IC50,[19],8 µM
same,IC50,[20]; read-out: IC50,215 µM
same,AC50,[21]; read-out: AC50,11 µM
same,AC50,[22]; read-out: AC50,25 µM
Oc1ccc(-c2ccc(-c3cc(O)cc(O)c3)cc2)cc1,IC50,[19],20 µM
same,AC50,[22],75 µM
CC1(C)OC(=O)C2(C(=O)O1)[C@@H](c1c[nH]c3ccccc13)CC(=O)C[C@H]2c1ccccc1,IC50,[9],62 µM
same,IC50,[19],> 100 µM
O=C1C[C@H](c2ccc(O)cc2)C2(C(=O)c3ccccc3C2=O)[C@H](c2ccc(O)cc2)C1,IC50,[9],28 µM
same,IC50,[19],73 µM
CC1(C)OC(=O)C2(C(=O)O1)[C@@H](c1ccc(O)cc1)CC(=O)C[C@H]2c1ccc(O)cc1,IC50,[9],87 µM
same,IC50,[19],> 100 µM
Oc1ccc(-c2cc(O)cc(O)c2)cc1,IC50,[9],> 80 µM
same,IC50,[19],> 80 µM
same,AC50,[21],> 80 µM
same,AC50,[22]; read-out: AC50,> 80 µM
O=C1C[C@H](c2ccc(O)cc2)C2(C(=O)c3ccccc3C2=O)[C@H](c2ccccc2)C1,IC50,[9],23 µM
same,IC50,[19],25 µM
OCc1ccc(-c2cc(O)cc(O)c2)cc1,IC50,[9],> 80 µM
same,IC50,[19],> 80 µM
same,AC50,[21]; read-out: AC50,> 80 µM
same,AC50,[22]; read-out: AC50,> 80 µM
CC1(C)OC(=O)C2(C(=O)O1)[C@@H](c1ccc(-c3ccc(O)cc3)cc1)CC(=O)C[C@H]2c1ccccc1,Activity,[2],54%
same,Activity,[3],11%
same,Activity,[4],47%
same,Activity,[5],9%
same,Activity,[6],46%
same,Activity,[7],39%
same,IC50,[9],8 µM
same,Activity,[10],43%
same,Activity,[11],31.2%
same,Activity,[13],52%
same,Activity,[14],37%
same,Activity,[15],7%
same,Activity,[17],9%
same,Activity,[18],46%
same,IC50,[19],9 µM
same,IC50,[20],172 µM
same,AC50,[21],16 µM
same,AC50,[22],33 µM
O=C1C[C@H](c2ccccc2)C2(C(=O)c3ccccc3C2=O)[C@H](c2ccccc2)C1,Activity,[23],61%
same,Activity,[24],7%
same,Activity,[25],13%
same,IC50,[9],20 µM
same,Activity,[26],12%
same,Activity,[27],34%
same,Activity,[28],21%
same,Activity,[29],18%
same,Activity,[30],72%
same,Activity,[31],26%
same,Activity,[32],27%
same,IC50,[19],98 µM
same,Activity,[33],40%
same,Activity,[34],20%
O=C1C[C@H](c2cnc[nH]2)C2(C(=O)c3ccccc3C2=O)[C@H](c2ccc(O)cc2)C1,IC50,[9],86 µM
same,IC50,[19],95 µM
COc1ccc(-c2ccc([C@H]3CC(=O)C[C@@H](c4ccccc4)C34C(=O)c3ccccc3C4=O)cc2)cc1,IC50,[9],> 100 µM
same,IC50,[19],> 100 µM
O=C1C[C@H](c2ccc(-c3ccc(CO)cc3)cc2)C2(C(=O)c3ccccc3C2=O)[C@H](c2ccccc2)C1,Activity,[1],Active
same,Activity,[2],32%
same,Activity,[3],19%
same,Activity,[4],11%
same,Activity,[5],22%
same,Activity,[6],47%
same,Activity,[7],48%
same,Activity,[8],inactive
same,IC50,[9],6 µM
same,Activity,[10],34%
same,Activity,[11],4.3%
same,Activity,[12],inactive
same,Activity,[13],30%
same,Activity,[14],48%
same,Activity,[15],4%
same,Activity,[16],Active
same,Activity,[17],20%
same,Activity,[18],6%
same,IC50,[19],14 µM
same,IC50,[20]; read-out: IC50,286 µM
same,AC50,[21]; read-out: AC50,12 µM
same,AC50,[22],80 µM
CC1(C)OC(=O)C2(C(=O)O1)[C@@H](c1ccc(-c3ccc(CO)cc3)cc1)CC(=O)C[C@H]2c1ccccc1,IC50,[9],20 µM
same,IC50,[19],38 µM
O=C1C[C@H](c2ncc[nH]2)C2(C(=O)c3ccccc3C2=O)[C@H](c2ncc[nH]2)C1,IC50,[9],> 100 µM
same,IC50,[19],> 100 µM
